Test results reported in ChEMBL document CHEMBL1781977, “Design and synthesis of 3,5-diarylisoxazole derivatives as novel class of anti-hyperglycemic and lipid lowering agents” (Bioorg Med Chem, 2009).
The source made the active and inactive calls. No cut-off for these calls is given here.

Assays:
[1] = system: Rattus norvegicus; experiment: Antihyperglycemic activity in Charles Foster/Wistar albino rat assessed as reduction in blood glucose level at 100 mg/kg, po administered 30 mins before sucrose challenge; assay type: functional
Method in brief: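 Male Charles Foster/Wistar rats, 160 ± 20 g, fasted 16 h; animals with glucose 60–80 mg/dl used, 5–6 per group. Given 100 mg/kg orally as suspension in 1.0% gum acacia (controls vehicle alone). Sucrose 10.0 g/kg orally 30 min later. Glucometer readings at 30, 60, 90, 120 min. Percent activity derived from AUC of treated versus control groups.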

[2] = system: Rattus norvegicus; experiment: Antihyperglycemic activity against sucrose challenged streptozotocin-induced diabetic Sprague-Dawley albino rat assessed as reduction in blood glucose level at 15 mg/kg, po administered 30 mins before sucrose challenge; assay type: functional
Method in brief: (§1)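 Streptozotocin-diabetic Sprague Dawley rats: streptozotocin 60 mg/kg ip in citrate pH 4.5; rats at 144–270 mg/dl after 48 h used. Oral doses of 7.5–100 mg/kg in 1.0% gum acacia, then sucrose 2.5 g/kg. Glucose measured at 30, 60, 90, 120, 180, 240, 300 and 1440 min. ED50 taken from dose response. Mean ± SD, n = 5; Dunnett's test.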

[3] = system: Rattus norvegicus; experiment: Antihyperglycemic activity against sucrose challenged streptozotocin-induced diabetic Sprague-Dawley albino rat assessed as reduction in blood glucose level at 50 mg/kg, po administered 30 mins before sucrose challenge; assay type: functional; method in brief: as §1
[4] = system: Rattus norvegicus; experiment: Antihyperglycemic activity against sucrose challenged streptozotocin-induced diabetic Sprague-Dawley albino rat assessed as reduction in blood glucose level at 100 mg/kg, po administered 30 mins before sucrose challenge measured after 5 hrs; assay type: functional
Method in brief: (§2)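 Male Sprague Dawley rats, 160 ± 20 g, fasted overnight, given streptozotocin 60 mg/kg ip in 100 mM citrate pH 4.5. Rats with glucose 144–270 mg/dl at 48 h count as diabetic, 5–6 per group. Dosed 100 mg/kg orally in 1.0% gum acacia. Sucrose 2.5 g/kg given 30 min later. Glucose read at 30–300 min and 24 h. Non-responders excluded.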

[5] = system: Mus musculus; experiment: Antidyslipidemic activity in C57BL/Ks db/db mouse assessed as reduction in plasma cholesterol level at 100 mg/kg, po; assay type: functional
Method in brief: (§3)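 db/db mice (C57BL/KsBom, 12–18 weeks, 5 male and 5 female) dosed orally at 100 mg/kg in 1.0% gum acacia. Blood collected on day 8 for serum lipids. Mean ± SD, n = 5, against vehicle-treated db/db controls; Dunnett's test.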

[6] = system: Rattus norvegicus; experiment: Antihyperglycemic activity against sucrose challenged streptozotocin-induced diabetic Sprague-Dawley albino rat assessed as reduction in blood glucose level at 100 mg/kg, po administered 30 mins before sucrose challenge; assay type: functional; method in brief: as §2
[7] = system: Rattus norvegicus; experiment: Antihyperglycemic activity against sucrose challenged streptozotocin-induced diabetic Sprague-Dawley albino rat assessed as reduction in blood glucose level administered orally 30 mins before sucrose challenge; assay type: functional; details: po; method in brief: as §1
[8] = system: Mus musculus; experiment: Antidyslipidemic activity in C57BL/Ks db/db mouse assessed as plasma HDL-cholesterol level at 100 mg/kg, po; assay type: functional; method in brief: as §3
[9] = system: Mus musculus; experiment: Antihyperglycemic activity in C57BL/Ks db/db mouse assessed as reduction in blood glucose level at 100 mg/kg, po measured 10 days post dose by postprandial glucose tolerance test; assay type: functional; details: 240 h, in the assay text read “oral glucose tolerance test” for “postprandial glucose tolerance test”
Method in brief: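 db/db mice (C57BL/KsBom, 12–18 weeks, 40–50 g) given 100 mg/kg orally, vehicle 1.0% gum acacia. Day 10 OGTT after overnight fast: glucose at −30 min and drug given, then glucose at 0 min. Glucose 3 g/kg given, with readings at 30, 60, 90 and 120 min.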

[10] = system: Rattus norvegicus; experiment: Antihyperglycemic activity against sucrose challenged streptozotocin-induced diabetic Sprague-Dawley albino rat assessed as reduction in blood glucose level at 7.5 mg/kg, po administered 30 mins before sucrose challenge; assay type: functional; method in brief: as §1
[11] = system: Mus musculus; experiment: Antidyslipidemic activity in C57BL/Ks db/db mouse assessed as reduction in plasma triglyceride level at 100 mg/kg, po; assay type: functional; method in brief: as §3
[12] = biological target: T1, Tyrosine-protein phosphatase non-receptor type 1 (Homo sapiens) (UniProt P18031); experiment: Inhibition of protein tyrosine phosphatase-1B at 10 uM incubated for 10 mins using pNPP substrate by modified Goldstein method; set-up: Activity: scale not given: the % may be the effect or the level left
T1 sequence (whole entry): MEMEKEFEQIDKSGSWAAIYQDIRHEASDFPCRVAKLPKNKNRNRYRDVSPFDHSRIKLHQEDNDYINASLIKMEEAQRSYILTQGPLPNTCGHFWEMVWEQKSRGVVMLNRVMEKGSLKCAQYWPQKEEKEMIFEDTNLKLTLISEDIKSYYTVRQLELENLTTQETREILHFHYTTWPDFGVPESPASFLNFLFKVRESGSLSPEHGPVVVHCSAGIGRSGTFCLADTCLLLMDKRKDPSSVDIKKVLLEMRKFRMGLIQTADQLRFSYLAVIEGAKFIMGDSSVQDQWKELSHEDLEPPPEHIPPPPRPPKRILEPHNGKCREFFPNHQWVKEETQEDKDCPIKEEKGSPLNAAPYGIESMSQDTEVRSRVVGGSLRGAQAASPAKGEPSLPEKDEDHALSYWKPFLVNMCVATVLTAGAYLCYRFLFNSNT
Method in brief: (§4)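 PTP-1B: compound preincubated 10 min with enzyme, with or without 0.01% Triton X-100. Then 10 mM pNPP in 50 mM HEPES pH 7.0 with 1 mM DTT and 2 mM EDTA, 30 min at 37 °C. Stopped with 0.1 N NaOH; absorbance read at 410 nm. p-Nitrophenolate calculated using ε 1.78 × 10⁴ M⁻¹cm⁻¹. Sodium orthovanadate used as reference.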

[13] = biological target: T2, Tyrosine-protein phosphatase non-receptor type 1 (Homo sapiens, UniProt P18031); experiment: Inhibition of protein tyrosine phosphatase-1B at 10 uM incubated for 10 mins using pNPP substrate in absence of Triton X-100 by modified Goldstein method; method in brief: as §4
T2 sequence (P18031 whole entry): T1 sequence (whole entry)

[14] = system: Mus musculus; experiment: Antihyperglycemic activity in C57BL/Ks db/db mouse assessed as reduction in blood glucose level at 100 mg/kg, po measured 6 days post dose by postprandial glucose tolerance test; assay type: functional; details: 144 h
Method in brief: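 C57BL/KsBom-db mice, 12–18 weeks, 40–50 g, 5 male and 5 female, at 23 °C with 12/12 h light cycle. Treated orally at 100 mg/kg, vehicle 1.0% gum acacia. Day 6 postprandial test: glucose at −0.5 h and 0 h, then at 1, 2, 3, 4 and 6 h after dosing.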

[15] = biological target: Dipeptidyl peptidase 4 (Homo sapiens) (UniProt P27487); experiment: Inhibition of DPP4 assessed as rate of substrate cleavage using Gly-Pro-AMC substrate by spectrofluorometry
Chain of Dipeptidyl peptidase 4 (Homo sapiens) (P27487 whole entry, looked up): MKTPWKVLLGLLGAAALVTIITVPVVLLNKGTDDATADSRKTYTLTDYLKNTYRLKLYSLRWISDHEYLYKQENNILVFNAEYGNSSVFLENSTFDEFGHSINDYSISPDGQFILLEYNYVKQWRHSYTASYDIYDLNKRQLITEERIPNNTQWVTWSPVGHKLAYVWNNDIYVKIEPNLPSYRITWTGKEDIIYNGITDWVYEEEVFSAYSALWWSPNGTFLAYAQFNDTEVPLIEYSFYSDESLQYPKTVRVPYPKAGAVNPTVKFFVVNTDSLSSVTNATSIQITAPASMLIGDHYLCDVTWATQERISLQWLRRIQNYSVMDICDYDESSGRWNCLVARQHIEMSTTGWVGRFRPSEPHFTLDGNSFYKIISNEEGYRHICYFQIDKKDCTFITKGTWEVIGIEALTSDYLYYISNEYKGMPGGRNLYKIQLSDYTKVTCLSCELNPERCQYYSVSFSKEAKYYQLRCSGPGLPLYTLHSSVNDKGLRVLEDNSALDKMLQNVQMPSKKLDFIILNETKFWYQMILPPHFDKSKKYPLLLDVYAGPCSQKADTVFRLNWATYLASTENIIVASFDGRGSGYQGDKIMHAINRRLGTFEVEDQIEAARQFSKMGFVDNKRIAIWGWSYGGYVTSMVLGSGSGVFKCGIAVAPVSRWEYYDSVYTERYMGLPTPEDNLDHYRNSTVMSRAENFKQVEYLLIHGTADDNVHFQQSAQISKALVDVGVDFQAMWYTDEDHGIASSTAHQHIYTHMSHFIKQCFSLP
Method in brief: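 DPP-IV activity read by fluorescence at 37 °C, excitation 355 nm and emission 460 nm. Initial rate calculated over the first 15 min as increase in fluorescence intensity.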

[16] = system: Rattus norvegicus; experiment: Antihyperglycemic activity against sucrose challenged streptozotocin-induced diabetic Sprague-Dawley albino rat assessed as reduction in blood glucose level at 100 mg/kg, po administered 30 mins before sucrose challenge measured after 24 hrs; assay type: functional; method in brief: as §2
[17] = biological target: T2, Tyrosine-protein phosphatase non-receptor type 1; experiment: Inhibition of protein tyrosine phosphatase-1B at 10 uM incubated for 10 mins using pNPP substrate in presence of 0.01% Triton X-100 by modified Goldstein method; method in brief: as §4
[18] = system: Rattus norvegicus; experiment: Antihyperglycemic activity against sucrose challenged streptozotocin-induced diabetic Sprague-Dawley albino rat assessed as reduction in blood glucose level at 25 mg/kg, po administered 30 mins before sucrose challenge; assay type: functional; method in brief: as §1
[19] = biological target: T3, Peroxisome proliferator-activated receptor gamma (Homo sapiens) (UniProt P37231); experiment: Activation of PPARgamma by receptor transactivation assay
T3 sequence (whole entry): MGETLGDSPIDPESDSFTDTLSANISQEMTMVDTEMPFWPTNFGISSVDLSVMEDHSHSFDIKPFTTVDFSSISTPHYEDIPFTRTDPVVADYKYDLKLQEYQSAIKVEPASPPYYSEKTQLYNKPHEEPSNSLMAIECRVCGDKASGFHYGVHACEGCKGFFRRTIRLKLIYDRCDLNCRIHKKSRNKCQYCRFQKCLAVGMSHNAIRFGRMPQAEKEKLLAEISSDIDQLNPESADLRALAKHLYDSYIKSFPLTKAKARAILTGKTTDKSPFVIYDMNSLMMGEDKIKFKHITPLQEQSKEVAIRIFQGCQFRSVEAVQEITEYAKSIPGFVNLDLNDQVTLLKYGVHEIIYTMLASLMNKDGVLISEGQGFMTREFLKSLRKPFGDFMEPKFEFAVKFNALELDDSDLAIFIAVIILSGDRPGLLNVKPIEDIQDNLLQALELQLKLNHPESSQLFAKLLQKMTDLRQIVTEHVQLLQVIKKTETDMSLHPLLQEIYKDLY

[20] = species: Mus musculus; experiment: Antihyperglycemic activity in C57BL/Ks db/db mouse assessed as reduction in blood glucose level measured after 3 days relative to control; assay type: functional

Structure (SMILES) | inhibition in vivo at 100 mg/kg [1] | inhibition in vivo at 15 mg/kg [2] | inhibition in vivo at 50 mg/kg [3] | inhibition in vivo at 100 mg/kg [4] | inhibition in vivo at 100 mg/kg [5] | inhibition in vivo at 100 mg/kg [6] | ED50 [7] | Activity [8] | inhibition in vivo at 100 mg/kg [9] | inhibition in vivo at 7.5 mg/kg [10] | inhibition in vivo at 100 mg/kg [11] | IC50 [13] | inhibition in vivo at 100 mg/kg [14] | inhibition [15] | inhibition in vivo at 100 mg/kg [16] | IC50 [17] | inhibition in vivo at 25 mg/kg [18] | inhibition (INH) [20] | other results
COc1ccc(-c2cc(-c3ccccc3)no2)c(OCCN2CCCCC2)c1 | 27.6% | 12.6% | 16.7% | 17.6% | -12.2% | 20.7% | 64.5 mg/kg | 1.3% | 16.1% | 9.8% | -7.5% | 8.8 µM | 17.4% | inactive | 18.7% | 9 µM | 14% | 18.5% | inhibition [12]: 76.3%; Activity [19]: inactive
COc1ccc(-c2cc(-c3ccccc3)no2)c(OCC(O)CN2CCCC2)c1 (centres undefined) | 26.8% | 11.6% | 17.9% | 18.5% | -9.8% | 18.5% | 80.2 mg/kg | 1.8% | 15.5% | 8.4% | -8.5% | 3.4 µM | 15.9% | inactive | 17.6% | 4.2 µM | 13.8% | 15.7% | Activity [12]: 86.2%
